Results on 9 molecules are retold here after ChEMBL document CHEMBL4257453, “Identification of karanjin isolated from the Indian beech tree as a potent CYP1 enzyme inhibitor with cellular efficacy via screening of a natural product repository” (Medchemcomm, 2018).

In data set [1] the target is T1, CYP1A1 (Homo sapiens, UniProt P04798).
T1 sequence (P04798 whole entry): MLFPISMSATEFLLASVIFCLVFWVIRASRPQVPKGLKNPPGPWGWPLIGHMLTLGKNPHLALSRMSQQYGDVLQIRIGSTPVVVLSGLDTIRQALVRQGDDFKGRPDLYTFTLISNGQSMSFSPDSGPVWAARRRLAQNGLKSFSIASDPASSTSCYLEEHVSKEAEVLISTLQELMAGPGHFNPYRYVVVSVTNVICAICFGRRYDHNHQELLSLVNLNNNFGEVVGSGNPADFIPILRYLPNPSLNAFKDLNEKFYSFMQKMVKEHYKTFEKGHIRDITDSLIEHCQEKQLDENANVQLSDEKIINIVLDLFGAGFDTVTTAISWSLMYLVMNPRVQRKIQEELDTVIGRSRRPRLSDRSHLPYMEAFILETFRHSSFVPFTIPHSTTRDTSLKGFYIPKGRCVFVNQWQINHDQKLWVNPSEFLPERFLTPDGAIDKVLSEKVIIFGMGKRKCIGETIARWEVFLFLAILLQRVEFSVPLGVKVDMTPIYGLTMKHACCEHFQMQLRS
Nature of the data set: Inhibition of recombinant human CYP1A1 expressed in baker's yeast-derived microsomes (Sacchrosomes) at 10 uM using 7-ethoxyresorufin substrate by EROD assay relative to control. To be noted: probe 7-ethoxyresorufin. The essentials: (§1)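 Yeast microsomes carrying recombinant CYP (Sacchrosomes). Substrates per isoform are 7-ethoxyresorufin, 3-cyano-7-ethoxycoumarin, EOMCC or dibenzylfluorescein, read as endpoint fluorescence. Background from compound-only wells without enzyme is subtracted. Independent triplicate runs; α-naphthoflavone positive control.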

Another data set deals with T2, CYP1A2 (Homo sapiens, UniProt P05177).
T2 sequence (P05177 whole entry): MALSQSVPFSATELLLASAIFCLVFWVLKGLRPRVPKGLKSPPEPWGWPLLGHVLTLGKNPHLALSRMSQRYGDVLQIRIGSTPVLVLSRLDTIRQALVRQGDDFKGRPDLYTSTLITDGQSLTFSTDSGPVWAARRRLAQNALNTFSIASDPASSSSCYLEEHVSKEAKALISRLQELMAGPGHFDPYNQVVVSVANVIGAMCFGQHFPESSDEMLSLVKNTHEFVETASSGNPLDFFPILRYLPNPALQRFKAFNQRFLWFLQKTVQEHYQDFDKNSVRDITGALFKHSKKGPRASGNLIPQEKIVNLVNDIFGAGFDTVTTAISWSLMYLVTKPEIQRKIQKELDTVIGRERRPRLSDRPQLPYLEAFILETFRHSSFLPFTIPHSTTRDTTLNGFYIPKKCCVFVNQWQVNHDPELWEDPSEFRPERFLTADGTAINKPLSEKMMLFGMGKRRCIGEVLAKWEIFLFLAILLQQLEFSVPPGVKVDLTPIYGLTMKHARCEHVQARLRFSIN
Nature of the data set: Inhibition of recombinant human CYP1A2 expressed in baker's yeast-derived microsomes (Sacchrosomes) at 10 uM using 3-cyano-7-ethoxycoumarin substrate by EROD assay relative to control. To be noted: probe 3-cyano-7-ethoxycoumarin. Type of data set: ADME. In short, it runs like this: as §1

A further data set concerns the target T3, CYP1B1 (Homo sapiens, UniProt Q16678).
T3 sequence (Q16678 whole entry): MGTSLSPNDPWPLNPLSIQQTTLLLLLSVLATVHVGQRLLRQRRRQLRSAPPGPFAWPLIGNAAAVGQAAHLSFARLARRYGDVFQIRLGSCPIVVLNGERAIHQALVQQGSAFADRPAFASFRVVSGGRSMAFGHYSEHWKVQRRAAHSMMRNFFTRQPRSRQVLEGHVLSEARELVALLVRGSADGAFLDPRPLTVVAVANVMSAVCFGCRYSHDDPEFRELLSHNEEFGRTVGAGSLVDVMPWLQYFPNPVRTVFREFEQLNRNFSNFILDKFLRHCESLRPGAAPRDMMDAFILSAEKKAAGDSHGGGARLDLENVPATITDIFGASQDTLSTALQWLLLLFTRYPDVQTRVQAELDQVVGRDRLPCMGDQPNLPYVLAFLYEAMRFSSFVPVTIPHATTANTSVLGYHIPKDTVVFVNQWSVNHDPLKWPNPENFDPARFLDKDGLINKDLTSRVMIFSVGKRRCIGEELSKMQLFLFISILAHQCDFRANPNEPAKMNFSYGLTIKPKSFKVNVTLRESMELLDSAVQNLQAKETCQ
Nature of the data set: Inhibition of recombinant human CYP1B1 expressed in baker's yeast-derived microsomes (Sacchrosomes) at 10 uM using 7-ethoxyresorufin substrate by EROD assay relative to control. To be noted: probe 7-ethoxyresorufin. The class given is ADME. In short, it runs like this: (§2)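 Yeast microsomes carrying recombinant CYP (Sacchrosomes). […] Substrates per isoform are 7-ethoxyresorufin, 3-cyano-7-ethoxycoumarin, EOMCC or dibenzylfluorescein, read as endpoint fluorescence. Background from compound-only wells without enzyme is subtracted. Independent triplicate runs; α-naphthoflavone positive control.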

A further data set deals with CYP2D6 (Homo sapiens, UniProt P10635). The experiment in a line: Inhibition of recombinant human CYP2D6 expressed in baker's yeast-derived microsomes (Sacchrosomes) at 10 uM using 7-ethoxy-methyloxy-3-cyanocoumarin substrate by EROD assay relative to control. The class given is ADME. To be noted: probe 7-ethoxy-methyloxy-3-cyanocoumarin. The essentials:
as §2

Another data set concerns the target CYP3A4 (Homo sapiens, UniProt P08684). The experiment in a line: Inhibition of recombinant human CYP3A4 expressed in baker's yeast-derived microsomes (Sacchrosomes) at 10 uM using dibenzylfluorescein substrate by EROD assay relative to control. The class given is ADME. Particulars: probe dibenzylfluorescein. The essentials:
as §2

A further data set deals with CYP2C9 (Homo sapiens, UniProt P11712). The experiment in a line: Inhibition of recombinant human CYP2C9 expressed in baker's yeast-derived microsomes (Sacchrosomes) at 10 uM using 3-cyano-7-ethoxycoumarin substrate by EROD assay relative to control. To be noted: probe 3-cyano-7-ethoxycoumarin. Type of data set: ADME. In short, it runs like this: as §2
Sequence of CYP2C9 (P11712 whole entry): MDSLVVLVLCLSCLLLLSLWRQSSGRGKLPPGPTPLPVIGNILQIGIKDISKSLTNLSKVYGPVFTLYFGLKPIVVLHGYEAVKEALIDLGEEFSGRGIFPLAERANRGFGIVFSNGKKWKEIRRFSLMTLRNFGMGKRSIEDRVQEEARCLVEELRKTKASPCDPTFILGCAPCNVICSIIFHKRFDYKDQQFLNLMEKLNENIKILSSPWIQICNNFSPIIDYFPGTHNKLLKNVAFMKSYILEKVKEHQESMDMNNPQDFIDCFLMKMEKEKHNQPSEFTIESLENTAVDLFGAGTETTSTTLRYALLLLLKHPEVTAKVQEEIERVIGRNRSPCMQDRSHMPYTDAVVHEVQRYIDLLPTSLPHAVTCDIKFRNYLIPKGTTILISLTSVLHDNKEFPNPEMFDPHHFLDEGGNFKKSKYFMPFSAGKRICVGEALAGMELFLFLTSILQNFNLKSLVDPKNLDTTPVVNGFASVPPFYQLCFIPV
The target of a further data set is CYP2C19 (Homo sapiens, UniProt P33261). Nature of the data set: Inhibition of recombinant human CYP2C19 expressed in baker's yeast-derived microsomes (Sacchrosomes) at 10 uM using 3-cyano-7-ethoxycoumarin substrate by EROD assay relative to control. Type of data set: ADME. To be noted: probe 3-cyano-7-ethoxycoumarin. In short, it runs like this:
as §2

Data set [2] concerns the target T1, CYP1A1. Nature of the data set: Inhibition of human recombinant CYP1A1 expressed in HEK293 cells at 10 uM using 7-ethoxyresorufin substrate preincubated for 30 mins followed by substrate addition and measured after 60 mins by fluorescence assay relative to control. The class given is cell-based. To be noted: HEK293 cells expressing human recombinant CYP1A1, probe 7-ethoxyresorufin. In short, it runs like this: (§3)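 HEK293 cells adapted to suspension and transiently transfected with pcDNA3.1 plasmids carrying the individual CYP; 100×10^3 cells per well in triplicate. […] Fluorogenic substrate is then added at 5 μM and fluorescence read for 60 min.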

The target of another data set is T4, Cytochrome P450 1A1 (Homo sapiens, UniProt P04798).
T4 sequence (P04798 whole entry): T1 sequence (P04798 whole entry)
Nature of the data set: Inhibition of human recombinant CYP1A1 expressed in HEK293 cells using 7-ethoxyresorufin substrate preincubated for 30 mins followed by substrate addition and measured after 60 mins by fluorescence assay relative to control. The class given is cell-based. The essentials:
as §3

The next data set concerns the target T5, Cytochrome P450 1A2 (Homo sapiens, UniProt P05177).
T5 sequence (P05177 whole entry): T2 sequence (P05177 whole entry)
The experiment in a line: Inhibition of human recombinant CYP1A2 expressed in HEK293 cells using 3-cyano-7-ethoxycoumarin substrate preincubated for 30 mins followed by substrate addition and measured after 60 mins by fluorescence assay relative to control. The class given is ADME, cell-based. The essentials: as §3

The target of another data set is T6, Cytochrome P450 1B1 (Homo sapiens, UniProt Q16678).
T6 sequence (Q16678 whole entry): T3 sequence (Q16678 whole entry)
The experiment in a line: Inhibition of human recombinant CYP1B1 expressed in HEK293 cells using 7-ethoxyresorufin substrate substrate preincubated for 30 mins followed by substrate addition and measured after 60 mins by fluorescence assay relative to control. Type of data set: ADME, cell-based. In short, it runs like this: as §3

Another data set has as its target Cytochrome P450 2D6 (Homo sapiens, UniProt P10635). Nature of the data set: Inhibition of human recombinant CYP2D6 expressed in HEK293 cells using 7-ethoxy-methyloxy-3-cyanocoumarin substrate substrate preincubated for 30 mins followed by substrate addition and measured after 60 mins by fluorescence assay relative to control. Type of data set: ADME, cell-based. In short, it runs like this: as §3

Another data set deals with Cytochrome P450 2C9 (Homo sapiens, UniProt P11712). The experiment in a line: Inhibition of human recombinant CYP2C9 expressed in HEK293 cells using 3-cyano-7-ethoxycoumarin substrate substrate preincubated for 30 mins followed by substrate addition and measured after 60 mins by fluorescence assay relative to control. Type of data set: ADME, cell-based. The essentials: as §3
Sequence of Cytochrome P450 2C9 (P11712 whole entry): as above

The next data set addresses Cytochrome P450 2C19 (Homo sapiens, UniProt P33261). The experiment in a line: Inhibition of human recombinant CYP2C19 expressed in HEK293 cells using 3-cyano-7-ethoxycoumarin substrate substrate preincubated for 30 mins followed by substrate addition and measured after 60 mins by fluorescence assay relative to control. The class given is ADME, cell-based. The essentials: as §3

Sequence of Cytochrome P450 2D6 (P10635 whole entry): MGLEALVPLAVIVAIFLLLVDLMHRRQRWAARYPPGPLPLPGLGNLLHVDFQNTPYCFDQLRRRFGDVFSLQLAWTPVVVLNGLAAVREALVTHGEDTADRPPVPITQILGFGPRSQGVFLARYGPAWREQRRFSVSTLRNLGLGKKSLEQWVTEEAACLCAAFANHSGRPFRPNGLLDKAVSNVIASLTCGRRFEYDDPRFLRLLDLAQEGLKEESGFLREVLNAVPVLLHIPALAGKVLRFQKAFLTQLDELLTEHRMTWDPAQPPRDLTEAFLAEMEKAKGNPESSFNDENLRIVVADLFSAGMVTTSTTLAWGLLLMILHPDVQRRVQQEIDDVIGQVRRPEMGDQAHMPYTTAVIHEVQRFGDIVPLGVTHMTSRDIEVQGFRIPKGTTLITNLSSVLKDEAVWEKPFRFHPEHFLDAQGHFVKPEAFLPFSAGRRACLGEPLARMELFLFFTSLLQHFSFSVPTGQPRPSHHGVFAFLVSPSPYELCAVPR
Sequence of CYP2D6 (P10635 whole entry): as above
Sequence of CYP3A4 (P08684 whole entry): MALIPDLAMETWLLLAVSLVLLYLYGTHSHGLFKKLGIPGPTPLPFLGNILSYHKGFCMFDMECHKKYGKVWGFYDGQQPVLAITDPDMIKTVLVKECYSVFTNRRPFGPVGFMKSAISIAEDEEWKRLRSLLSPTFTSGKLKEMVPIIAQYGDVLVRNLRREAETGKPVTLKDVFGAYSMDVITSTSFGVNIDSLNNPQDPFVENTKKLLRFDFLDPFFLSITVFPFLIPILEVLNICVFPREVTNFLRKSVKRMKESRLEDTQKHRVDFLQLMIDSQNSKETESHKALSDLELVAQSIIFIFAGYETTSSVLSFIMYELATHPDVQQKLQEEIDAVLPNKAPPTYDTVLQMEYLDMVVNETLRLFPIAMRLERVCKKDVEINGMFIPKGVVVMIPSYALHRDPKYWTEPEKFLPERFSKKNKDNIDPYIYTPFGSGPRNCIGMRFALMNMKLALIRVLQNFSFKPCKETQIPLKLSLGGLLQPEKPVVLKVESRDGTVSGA
Sequence of Cytochrome P450 2C19 (P33261 whole entry): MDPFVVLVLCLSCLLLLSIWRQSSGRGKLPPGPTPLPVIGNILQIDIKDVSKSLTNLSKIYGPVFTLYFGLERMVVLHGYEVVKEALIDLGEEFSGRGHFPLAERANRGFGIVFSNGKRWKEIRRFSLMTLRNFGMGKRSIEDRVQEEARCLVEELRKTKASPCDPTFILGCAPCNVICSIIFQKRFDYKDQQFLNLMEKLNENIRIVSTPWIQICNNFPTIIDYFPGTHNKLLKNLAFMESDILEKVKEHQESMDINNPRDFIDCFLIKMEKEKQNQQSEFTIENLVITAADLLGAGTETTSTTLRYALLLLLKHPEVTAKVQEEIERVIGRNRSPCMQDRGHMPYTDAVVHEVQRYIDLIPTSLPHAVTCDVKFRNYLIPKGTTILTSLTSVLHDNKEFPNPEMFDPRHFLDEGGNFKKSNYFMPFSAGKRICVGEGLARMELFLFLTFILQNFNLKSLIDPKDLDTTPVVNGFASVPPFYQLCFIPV
Sequence of CYP2C19 (P33261 whole entry): as above

`CC(C)(O)C(O)COc1c2occc2cc2ccc(=O)oc12` (centres undefined): at CYP1A1 [1], the inhibition at 10 µM was determined as 72%.

For the molecule `Cc1c(O)c2c(c(C(=O)/C=C/c3ccccc3)c1O)OC(C)(C)C=C2`, the inhibition at 10 µM at CYP1A1 [1] is 52%.

Turning to `CC1=C(CO)C(=O)O[C@@H]([C@@H](C)[C@H]2CC[C@H]3[C@@H]4C[C@H]5O[C@]56[C@@H](O)C=CC(=O)[C@]6(C)[C@H]4CC[C@]23C)C1` [WITHAFERIN A], the inhibition at 10 µM on CYP1A1 [1] was found to be 50%.

As for `O=C(/C=C/C=C/c1ccc2c(c1)OCO2)N1CCCCC1` [PIPERINE], at CYP1A1 [1], the inhibition at 10 µM was found to be 42%.

Regarding `COc1c2occc2c(OC)c2c(=O)cc(C)oc12` [KHELLIN], the inhibition at 10 µM at CYP1A1 [1] is 92%; on CYP1A2, 99%; at CYP1B1 it was 5%; on CYP2D6, 8%; on CYP3A4, 11%; on CYP2C9, 12%. The inhibition at 10 µM on CYP2C19 worked out at 8%. Besides, the inhibition at 1 h, 10 µM at CYP1A1 [2] amounted to 75%. For the same molecule, the IC50 at Cytochrome P450 1A1 is 4.02 µM; at Cytochrome P450 1A2 it was 0.04 µM; at Cytochrome P450 1B1, 34.6 µM; at Cytochrome P450 2D6, above 10 µM; on Cytochrome P450 2C9, above 10 µM; at Cytochrome P450 2C19, above 10 µM. For the same molecule, the Ki on Cytochrome P450 1A1 was 3.8 µM; on Cytochrome P450 1A2, 0.031 µM.

As for `O=c1ccc2cc3ccoc3cc2o1` [PSORALEN], the inhibition at 10 µM on CYP1A1 [1] was 69%.

Regarding `CC(C)=CCOc1c2occc2cc2ccc(=O)oc12` [PENTOSALEN], the inhibition at 10 µM at CYP1A1 [1] was found to be 71%.

As for `O=c1cc(-c2ccc(O)cc2)oc2c([C@@H]3O[C@H](CO)[C@@H](O)[C@H](O)[C@H]3O)c(O)cc(O)c12` [VITEXIN], on CYP1A1 [1], the inhibition at 10 µM stood at 42%.

In the case of `O=c1ccc2ccc3occc3c2o1` [ANGELICIN], the inhibition at 10 µM at CYP1A1 [1] was 80%.
